The target of test [1] is human cannabinoid CB1 receptor (Homo sapiens, UniProt P21554). As to the kind of experiment: Cannabinoid CB1 receptor radioligand binding, displacement of [3H]CP55,940. A general note: In a radioligand displacement assay an active substance lowers the binding of a labelled ligand.
The next test has as its system food intake in mice. Briefly: Feeding behavior: 1-h food intake after 24-h food deprivation. The format is in vivo.
Test [2] has as its system spontaneous activity in mice. As to the kind of experiment: Spontaneous. The format is in vivo. In a few lines:
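Separate groups of mice per dose were injected i.v. with vehicle (ethanol:Emulphor-620:saline 1:1:18) or test compound. Five minutes later each was placed in an activity chamber for 10 min. Total photobeam interruptions were counted and expressed as % inhibition of the vehicle group. ED50s were derived by log-dose linear regression, taking 90% inhibition as maximal.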

The test system of test [3] is tail flick latency in mice. As to the kind of experiment: Tail flick antinociception, mouse test battery. The format is in vivo. In short, it runs like this: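 Baseline tail-flick latency was taken to radiant heat (bright light) before i.v. injection of vehicle (ethanol:Emulphor-620:saline 1:1:18) or test compound. Latency was re-measured 20 min post-injection with a 10 s cutoff. Result expressed as %MPE = [(test−control latency)/(10−control)] × 100, separate groups per dose.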

The test system of test [4] is rectal temperature in mice. As to the kind of experiment: Rectal temperature, mouse test battery. The format is in vivo.
The test system of a further test is ring immobility in mice. Briefly: Ring immobility, mouse test battery. The format is in vivo. The conditions noted are these: 30 mg/kg i.v.
Test [5] deals with cannabinoid agonist-like effects in mice. Briefly: In vivo test battery. Particulars: doses up to 30 mg/kg (heterodimer 6b i.p.). In a few lines: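 Separate groups of mice per dose received test compound in 95% sesame oil/5% dimethylacetamide i.p. Rectal temperature and baseline tail-flick latency were taken before injection. At 40 min mice were put in photobeam activity chambers for 5 min. Tail-flick and temperature were re-measured immediately on removal. Ring immobility was not run.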

Setting [6] is: i.p., doses not stated in text (Fig. 2).

Read-outs that look alike come from different tables or passages of the source.

What is called Ki is a measure of affinity in units of concentration, obtained from inhibition or displacement.

human cannabinoid CB1 receptor, sequence (P21554 whole entry): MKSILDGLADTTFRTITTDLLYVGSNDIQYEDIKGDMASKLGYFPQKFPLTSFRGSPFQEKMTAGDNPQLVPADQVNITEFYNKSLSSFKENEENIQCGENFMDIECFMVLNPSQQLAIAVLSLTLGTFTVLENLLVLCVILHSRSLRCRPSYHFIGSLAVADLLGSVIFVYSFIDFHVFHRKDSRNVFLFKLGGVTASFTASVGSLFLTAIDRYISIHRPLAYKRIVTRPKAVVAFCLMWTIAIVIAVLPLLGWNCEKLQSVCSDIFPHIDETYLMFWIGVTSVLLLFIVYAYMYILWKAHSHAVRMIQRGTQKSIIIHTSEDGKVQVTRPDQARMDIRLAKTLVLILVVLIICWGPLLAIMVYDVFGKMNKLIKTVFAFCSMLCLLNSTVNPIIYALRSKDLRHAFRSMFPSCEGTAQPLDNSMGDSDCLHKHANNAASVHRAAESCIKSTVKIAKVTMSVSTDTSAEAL

Turning to `CC1=CC[C@@H]2[C@@H](C1)c1c(O)cc(C(C)(C)CCCCCC(=O)NCCc3ccc(S(N)(=O)=O)cc3)cc1OC2(C)C` [Compound O-1689, 7-[(6aR,10aR)-1-hydroxy-6,6,9-trimethyl-6a,7,10,10a-tetrahydro-6H-benzo[c]chromen-3-yl]-7-methyl-N-(4-sulfamoylphenethyl]octanamide], the inhibition constant Ki in test [1] was determined as 0.038 µM. The “effect on food intake” value with food intake in mice (setting [6]) is given as “failed to affect food intake”. The “SA, % inhibition of activity of vehicle control group (maximum effect)” value (from here on “SA, % inhibition”) in test [2] (30 mg/kg i.v.) is recorded as 46% (30). Further, in test [3] (30 mg/kg i.v.), the “%MPE tail flick (maximum effect)” value is “inactive (30)”.
Regarding `CCCc1cc(C(=O)NN2CCCCC2)cc(-c2ccc(Cl)cc2Cl)c1-c1ccc(Cl)cc1` [Compound O-1788, 4-(4-chlorophenyl)-3-(2,4-dichlorophenyl)–N-(piperidin-1-yl)-5-propylbenzamide], the Ki in test [1] came to 0.166 µM. For the same molecule, in the test with food intake in mice (56 mg/kg i.p., 60 min pre-session, significant), the “decrease in feeding compared to vehicle” value is 56%. Also, the “SA, % inhibition” value in test [2] (30 mg/kg i.v.) is “inactive (30)”. Also, the “%MPE tail flick (maximum effect)” value in test [3] (30 mg/kg i.v.) was “inactive (30)”. In addition, the “RT, change in rectal temperature (maximum effect)” value in test [4] (30 mg/kg i.v.) was “inactive (30)”. Besides, the “RI (maximum effect)” value with ring immobility in mice was “inactive (30)”. Further, the “activity in test battery when tested alone” value in test [5] is “inactive”.
For the molecule `Cc1c(C(=O)NCCCCCCCN(C)CCCCCCCNC(=O)c2nn(-c3ccc(Cl)cc3Cl)c(-c3ccc(Cl)cc3)c2C)nn(-c2ccc(Cl)cc2Cl)c1-c1ccc(Cl)cc1` [Heterodimer 6b, N,N′-[(methylimino)diheptane-7,1-diyl]bis[5-(4-chlorophenyl)-1-(2,4-dichlorophenyl)-4-methyl-1H-pyrazole-3-carboxamide]], the “effect on food intake” value in the test on food intake in mice (doses up to 30 mg/kg i.p.) was “failed to alter food intake”. Further, the “activity in test battery when tested alone” value in test [5] was “inactive”.
For the molecule `CC1=CC[C@@H]2[C@@H](C1)c1c(O)cc(C(C)(C)CCCCC(=O)NCCc3ccc(S(N)(=O)=O)cc3)cc1OC2(C)C` [Compound O-606, 6-[(6aR,10aR)-1-hydroxy-6,6,9-trimethyl-6a,7,10,10a-tetrahydro-6H-benzo[c]chromen-3-yl]-6-methyl-N-(4-sulfamoyl-phenyethyl)heptanamide], the Ki in test [1] (read-out: CB1 Ki (± SEM), displacement of [3H]CP55,940) was 0.029 µM. Further, in the test with food intake in mice (setting [6]), the “effect on food intake” value is on record as “failed to affect food intake”. The “SA, % inhibition” value in test [2] (100 mg/kg i.v.) is 60% (100). For the same molecule, the “%MPE tail flick (maximum effect)” value in test [3] (100 mg/kg i.v.) is “inactive (100)”. In test [4] (100 mg/kg i.v.), the “RT (maximum effect)” value is “inactive (100)”.

Source of the values: PMC3586205 (European journal of pharmacology, 2012).
